# According to ChEMBL document CHEMBL1142939, “Neopeltolide, a macrolide from a lithistid sponge of the family Neopeltidae” (J Nat Prod, 2007):
# pIC50: −log10 of the molar value.
# Tests used:
# [1] = system: A549; experiment: Cell cycle arrest in A549 cells by accumulation at S phase at 100 nM; format: functional, Homo sapiens
# [2] = system: A549; experiment: Cell cycle arrest in A549 cells by accumulation at G1 phase at 100 nM; format: functional, Homo sapiens
# [3] = system: A549; experiment: Cell cycle arrest in A549 cells by accumulation at G2/M phase at 100 nM; format: functional, Homo sapiens
# [4] = Cytotoxicity against mouse NCI-P388 cells by MTT assay; format: cell-based
# Outline: (§1)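 MTT cell proliferation assay following previously described protocols. Each sample assayed at least three times to derive the final IC50.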
# [5] = system: A549; experiment: Cell cycle arrest in A549 cells by accumulation at G1 phase at 10 nM; format: functional, Homo sapiens
# [6] = system: DLD-1; experiment: Cytotoxicity against p53 mutated NCI-DLD1 cells by MTT assay; format: cell-based; settings: human; outline: as §1
# [7] = system: A549; experiment: Cell cycle arrest in A549 cells by accumulation at G1 phase at 0.1 nM; format: functional, Homo sapiens
# [8] = system: Candida albicans; experiment: Antifungal activity against Candida albicans ATCC 44506 at 25 ug/disk by agar diffusion assay; format: functional; settings: read-out: IZ
# Outline: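 Sabouraud dextrose agar plates seeded with 10^5/mL C. albicans. Disks loaded with 25 µg compound, dried and placed on the agar. Incubated 37 °C for 24 h, then the growth-inhibition zone was measured. A nystatin disk (100 IU) ran on the same plate as control.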
# [9] = system: Candida albicans; experiment: Antifungal activity against Candida albicans ATCC 44506 by broth dilution assay; format: functional
# Outline: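 Broth microdilution in 96-well plates, seeded at 10^3 cells/mL. Compound tested as 2-fold dilutions from 5 to 0.4 µg/mL. Incubated 37 °C for 24 h. MIC taken as the lowest concentration completely inhibiting growth. 5-Fluorocytosine served as antifungal control.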
# [10] = system: A549; experiment: Cell cycle arrest in A549 cells by accumulation at S phase at 10 nM; format: functional, Homo sapiens
# [11] = Cytotoxicity against human NCI-ADR-RES cells by MTT assay; format: cell-based; outline: as §1
# [12] = system: A549; experiment: Cell cycle arrest in A549 cells by accumulation at G1 phase at 1 nM; format: functional, Homo sapiens
# [13] = system: A549; experiment: Cell cycle arrest in A549 cells by accumulation at S phase at 0.1 nM; format: functional, Homo sapiens
# [14] = system: A549; experiment: Cell cycle arrest in A549 cells by accumulation at S phase at 1 nM; format: functional, Homo sapiens
# [15] = system: A549; experiment: Cell cycle arrest in A549 cells by accumulation at G2/M phase at 10 nM; format: functional, Homo sapiens
# [16] = Cytotoxicity against p53 mutated PANC1 cells ATCC CRL1469 by MTT assay; format: cell-based; settings: human, panc-1; outline: as §1
# [17] = system: A549; experiment: Cytotoxicity against human A549 cells ATCC CCL-185 by MTT assay; format: cell-based; outline: as §1
# [18] = system: A549; experiment: Cell cycle arrest in A549 cells by accumulation at G2/M phase at 1 nM; format: functional, Homo sapiens
# [19] = system: A549; experiment: Cell cycle arrest in A549 cells by accumulation at G2/M phase at 0.1 nM; format: functional, Homo sapiens
SMILES,Activity [1],Activity [2],Activity [3],pIC50 [4],Activity [5],Activity [6],Activity [7],zone of inhibition at 25 µg/disc [8],MIC [9],Activity [10],pIC50 [11],Activity [12],Activity [13],Activity [14],Activity [15],Activity [16],pIC50 [17],Activity [18],Activity [19]
CC(=O)O[C@H]1C(=O)[C@@]2(C)[C@H]([C@H](OC(=O)c3ccccc3)[C@]3(O)C[C@H](OC(=O)[C@H](O)[C@@H](NC(=O)c4ccccc4)c4ccccc4)C(C)=C1C3(C)C)[C@]1(OC(C)=O)CO[C@@H]1C[C@@H]2O [PACLITAXEL],0%,1.56%,98.44%,,,,,,,,,,,,,,,,
CCC[C@@H]1C[C@H](OC)C[C@H](C)C[C@@H]2C[C@@H](OC(=O)/C=C\CCc3coc(/C=C\CNC(=O)OC)n3)C[C@H](CC(=O)O1)O2 [NEOPELTOLIDE],22.02%,63.03%,14.95%,9.25,59.66%,Active,46.4%,17 mm,0.625 µg/mL,30.27%,8.29,46.11%,40.01%,39.95%,10.07%,Active,8.92,13.94%,13.59%
